Converted amounts (≈) assume the structure as drawn. The source made the active and inactive calls. No cut-off for these calls is given here.
Key:
[1] = Drug level in rat plasma at 2000 mg/kg, po measured after 24 hrs; type: ADME, organism-based; conditions: in vivo
[2] = Drug metabolism in human liver microsomes assessed as metabolite retention time incubation for 45 mins; type: ADME, Microsome; conditions: 0.75 h
Summary of the method: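 Incubation of substrate in pooled male and female human liver microsomes for 45 min; parent and metabolite resolved by LC-MS, metabolite identified by retention time and [M+H]+ ion.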

[3] = Drug metabolism in beta-naphthoflavone/phenobarbital-induced rat liver S9 fraction assessed as compound-D1 formation at 100 ug/ml in presence of NADPH measured after 4 hrs by UV-Vis spectroscopy; type: ADME, subcellular; conditions: s9, 4 h
[4] = Drug metabolism in beta-naphthoflavone/phenobarbital-induced rat liver S9 fraction assessed as compound-D2 formation at 100 ug/ml in presence of NADPH measured after 4 hrs by UV-Vis spectroscopy; type: ADME, subcellular; conditions: s9, 4 h
[5] = biological target: CYP1A1 (Homo sapiens, UniProt P04798); test: Drug metabolism assessed as human CYP1A1-mediated metabolism by measuring half life; type: ADME; conditions: human CYP1A1 enzyme
[6] = biological target: CYP1A2 (Homo sapiens, UniProt P05177); test: Drug metabolism assessed as human CYP1A2-mediated metabolism by measuring half life; type: ADME; conditions: human CYP1A2 enzyme
[7] = biological target: CYP2B6 (Homo sapiens, UniProt P20813); test: Drug metabolism assessed as human CYP2B6-mediated metabolism by measuring half life; type: ADME; conditions: human CYP2B6 enzyme
[8] = biological target: CYP2C8 (Homo sapiens, UniProt P10632); test: Drug metabolism assessed as human CYP2C8-mediated metabolism by measuring half life; type: ADME; conditions: human CYP2C8 enzyme
[9] = biological target: CYP2C9 (Homo sapiens, UniProt P11712); test: Drug metabolism assessed as human CYP2C9-mediated metabolism by measuring half life; type: ADME; conditions: human CYP2C9 enzyme
[10] = biological target: CYP2C19 (Homo sapiens, UniProt P33261); test: Drug metabolism assessed as human CYP2C19-mediated metabolism by measuring half life; type: ADME; conditions: human CYP2C19 enzyme
[11] = biological target: CYP2D6 (Homo sapiens, UniProt P10635); test: Drug metabolism assessed as human CYP2D6-mediated metabolism by measuring half life; type: ADME; conditions: human CYP2D6 enzyme
[12] = biological target: CYP3A4 (Homo sapiens, UniProt P08684); test: Drug metabolism assessed as human CYP3A4-mediated metabolism by measuring half life; type: ADME; conditions: human CYP3A4 enzyme
[13] = biological target: T1, Cytochrome P450 1A2 (Homo sapiens, UniProt P05177); test: Drug metabolism assessed as human CYP1A2-mediated metabolism by measuring DHD1 formation; type: ADME; conditions: recombinant enzyme
T1 sequence (P05177 whole entry): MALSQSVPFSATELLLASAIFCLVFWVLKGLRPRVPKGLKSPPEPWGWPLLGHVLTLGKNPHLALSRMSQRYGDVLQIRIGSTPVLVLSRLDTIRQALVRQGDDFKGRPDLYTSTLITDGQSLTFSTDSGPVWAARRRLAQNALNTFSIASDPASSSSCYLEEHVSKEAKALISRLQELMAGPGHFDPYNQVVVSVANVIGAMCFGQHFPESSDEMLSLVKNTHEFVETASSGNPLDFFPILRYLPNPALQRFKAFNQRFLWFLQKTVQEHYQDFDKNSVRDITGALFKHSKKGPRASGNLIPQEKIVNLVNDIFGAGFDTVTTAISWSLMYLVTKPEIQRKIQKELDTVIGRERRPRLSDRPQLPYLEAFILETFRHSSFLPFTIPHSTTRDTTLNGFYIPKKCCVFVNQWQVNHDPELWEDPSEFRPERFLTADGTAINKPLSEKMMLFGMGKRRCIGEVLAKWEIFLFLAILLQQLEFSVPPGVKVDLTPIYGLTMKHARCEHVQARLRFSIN

[14] = biological target: T2, Cytochrome P450 2B6 (Homo sapiens, UniProt P20813); test: Drug metabolism assessed as human CYP2B6-mediated metabolism by measuring DHD1 formation; type: ADME; conditions: recombinant enzyme
[15] = biological target: T3, Cytochrome P450 2D6 (Homo sapiens, UniProt P10635); test: Drug metabolism assessed as human CYP2D6-mediated metabolism by measuring DHD1 formation; type: ADME; conditions: recombinant enzyme
[16] = biological target: Cytochrome P450 1A1 (Homo sapiens, UniProt P04798); test: Drug metabolism assessed as human CYP1A1-mediated metabolism by measuring DHD3 formation; type: ADME; conditions: recombinant enzyme
[17] = biological target: T1, Cytochrome P450 1A2; test: Drug metabolism assessed as human CYP1A2-mediated metabolism by measuring DHD3 formation; type: ADME; conditions: recombinant enzyme
[18] = biological target: T2, Cytochrome P450 2B6; test: Drug metabolism assessed as human CYP2B6-mediated metabolism by measuring DHD3 formation; type: ADME; conditions: recombinant enzyme
[19] = biological target: Cytochrome P450 2C8 (Homo sapiens, UniProt P10632); test: Drug metabolism assessed as human CYP2C8-mediated metabolism by measuring DHD3 formation; type: ADME; conditions: recombinant enzyme
[20] = biological target: Cytochrome P450 2C9 (Homo sapiens, UniProt P11712); test: Drug metabolism assessed as human CYP2C9-mediated metabolism by measuring DHD3 formation; type: ADME; conditions: recombinant enzyme
[21] = biological target: Cytochrome P450 2C19 (Homo sapiens, UniProt P33261); test: Drug metabolism assessed as human CYP2C19-mediated metabolism by measuring DHD3 formation; type: ADME; conditions: recombinant enzyme
[22] = biological target: T3, Cytochrome P450 2D6; test: Drug metabolism assessed as human CYP2D6-mediated metabolism by measuring DHD3 formation; type: ADME; conditions: recombinant enzyme
[23] = biological target: Cytochrome P450 3A4 (Homo sapiens, UniProt P08684); test: Drug metabolism assessed as human CYP3A4-mediated metabolism by measuring DHD3 formation; type: ADME; conditions: recombinant enzyme
[24] = Intrinsic clearance in human liver microsomes in presence of CYP1A inhibitor alpha-naphthoflavone; type: ADME, Microsome; conditions: with alpha-naphthoflavone (CYP1A inhibitor), read-out: CLH
[25] = Intrinsic clearance in human liver microsomes in presence of CYP2B6 inhibitor Ticlopidine; type: ADME, Microsome; conditions: with Ticlopidine (CYP2B6 inhibitor), read-out: CLH
[26] = Intrinsic clearance in human liver microsomes in presence of CYP2D6 inhibitor Quinidine; type: ADME, Microsome; conditions: with Quinidine (CYP2D6 inhibitor), read-out: CLH
[27] = Intrinsic clearance in human liver microsomes; type: ADME, Microsome; conditions: read-out: CLH
[28] = Drug metabolism in rat plasma assessed as formation of glucuronide conjugate of dihydrodiol at 2000 mg/kg, po dosed for 28 days; type: ADME, organism-based; conditions: in vivo, 672 h
[29] = Drug metabolism in rat plasma assessed as formation of O-glucuronide conjugate of aromatized diol at 2000 mg/kg, po dosed for 28 days; type: ADME, organism-based; conditions: in vivo, 672 h
[30] = biological target: T1, Cytochrome P450 1A2; test: Inhibition of CYP1A2 in human liver microsomes; type: ADME
[31] = Effect on microsomal protein concentrations in minipig at 500 mg/kg/day, po for 39 weeks; type: ADME, organism-based, Sus scrofa domesticus; conditions: pig, in vivo, 6552 h
[32] = Effect on total cytochrome P450 content in minipig at 500 mg/kg/day, po for 39 weeks; type: ADME, organism-based, Sus scrofa domesticus; conditions: pig, in vivo, 6552 h
[33] = tested on: Rattus norvegicus; test: Effect on microsomal protein concentrations in rat at 2000 mg/kg/day, po for 28 days; type: ADME, organism-based; conditions: in vivo, 672 h
Summary of the method: (§1)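 Rats dosed 2000 mg/kg/day by oral gavage for 28 days; liver microsomes prepared, microsomal protein concentration and total P450 content measured.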

[34] = tested on: Rattus norvegicus; test: Effect on total cytochrome P450 content in rat at 2000 mg/kg/day, po for 28 days; type: ADME, organism-based; conditions: in vivo, 672 h; summary of the method: as §1
[35] = Induction of CYP1A1/2 enzymes in male minipig assessed as increase in EROD enzyme activity at 500 mg/kg/day, po for 39 weeks relative to control; type: ADME, organism-based, Sus scrofa domesticus; conditions: pig, in vivo, 6552 h
[36] = Induction of CYP2B enzymes in male minipig assessed as increase in PROD enzyme activity at 500 mg/kg/day, po for 39 weeks relative to control; type: ADME, organism-based, Sus scrofa domesticus; conditions: pig, in vivo, 6552 h
[37] = Induction of CYP3A enzymes in minipig assessed as increase in testosterone hydroxylase activity at 500 mg/kg/day, po for 39 weeks relative to control; type: ADME, organism-based, Sus scrofa domesticus; conditions: pig, in vivo, 6552 h
[38] = Induction of CYP2E1 enzymes in minipig assessed as increase in 11-hydroxylase activity at 500 mg/kg/day, po for 39 weeks relative to control; type: ADME, organism-based, Sus scrofa domesticus; conditions: pig, in vivo, 6552 h
[39] = Induction of CYP4A enzymes in minipig assessed as increase in 12-hydroxylase activity at 500 mg/kg/day, po for 39 weeks relative to control; type: ADME, organism-based, Sus scrofa domesticus; conditions: pig, in vivo, 6552 h
[40] = Kinetic aqueous solubility of the compound; type: physicochemical; conditions: buffer; read-out: Kinetic_solubility
[41] = Permeability at pH 7.4 by PAMPA; type: ADME; conditions: read-out: permeability
[42] = Protein binding in mouse plasma assessed as bound fraction; type: ADME, cell-free; conditions: read-out: PPB (converted)
Summary of the method: (§2)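 Binding measured in 100% plasma; reported as fraction bound.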

[43] = Protein binding in human plasma assessed as bound fraction; type: ADME, cell-free; conditions: read-out: PPB (converted); summary of the method: as §2
[44] = Half life in mouse liver S9 fraction; type: ADME, subcellular
Summary of the method: (§3)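 Metabolic stability of the dihydrodiols measured in vitro with mouse and human liver S9 fractions and with mouse and human hepatocytes; half-life from substrate depletion.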

[45] = Half life in human liver S9 fraction; type: ADME, subcellular; summary of the method: as §3
[46] = Intrinsic clearance in mouse liver S9 fraction; type: ADME, subcellular; conditions: read-out: CLH
[47] = Intrinsic clearance in human liver S9 fraction; type: ADME, subcellular; conditions: read-out: CLH
[48] = tested on: UDP-glucuronosyltransferases (UGTs); test: Drug metabolism assessed as human UGT-mediated metabolism by measuring half life for DHD3 formation; type: ADME, protein assay
[49] = species: Homo sapiens; test: Substrate activity at MDR4 (unknown origin)

T3 sequence (P10635 whole entry): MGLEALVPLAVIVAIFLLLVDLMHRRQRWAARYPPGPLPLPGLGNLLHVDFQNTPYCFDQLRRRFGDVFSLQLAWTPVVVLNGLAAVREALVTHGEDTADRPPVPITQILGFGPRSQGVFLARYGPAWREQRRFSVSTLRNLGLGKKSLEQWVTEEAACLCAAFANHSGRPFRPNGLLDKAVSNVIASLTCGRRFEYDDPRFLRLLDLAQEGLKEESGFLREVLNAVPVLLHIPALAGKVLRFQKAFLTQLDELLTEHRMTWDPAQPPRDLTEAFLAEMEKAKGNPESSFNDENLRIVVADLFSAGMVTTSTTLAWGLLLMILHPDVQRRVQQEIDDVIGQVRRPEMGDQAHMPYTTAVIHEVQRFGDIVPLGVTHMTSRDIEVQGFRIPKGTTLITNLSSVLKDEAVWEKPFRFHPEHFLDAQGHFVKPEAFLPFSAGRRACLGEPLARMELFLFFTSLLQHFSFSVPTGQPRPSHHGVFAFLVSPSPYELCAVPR
T2 sequence (P20813 whole entry): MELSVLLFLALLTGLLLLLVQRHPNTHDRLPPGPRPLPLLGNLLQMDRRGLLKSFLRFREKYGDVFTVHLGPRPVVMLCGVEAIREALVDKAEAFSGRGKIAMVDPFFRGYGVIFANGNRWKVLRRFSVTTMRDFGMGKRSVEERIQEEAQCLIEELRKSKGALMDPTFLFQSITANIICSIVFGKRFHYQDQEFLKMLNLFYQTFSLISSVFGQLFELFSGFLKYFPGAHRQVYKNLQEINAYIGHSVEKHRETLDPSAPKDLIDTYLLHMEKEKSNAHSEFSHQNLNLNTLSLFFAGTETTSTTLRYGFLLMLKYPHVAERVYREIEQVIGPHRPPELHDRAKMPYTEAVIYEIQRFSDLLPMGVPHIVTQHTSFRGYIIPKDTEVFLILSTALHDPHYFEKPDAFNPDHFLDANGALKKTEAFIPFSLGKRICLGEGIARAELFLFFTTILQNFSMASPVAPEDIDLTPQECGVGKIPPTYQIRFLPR
Chain of CYP2D6 (P10635 whole entry): as the sequence (P10635 whole entry) above
Chain of CYP3A4 (P08684 whole entry): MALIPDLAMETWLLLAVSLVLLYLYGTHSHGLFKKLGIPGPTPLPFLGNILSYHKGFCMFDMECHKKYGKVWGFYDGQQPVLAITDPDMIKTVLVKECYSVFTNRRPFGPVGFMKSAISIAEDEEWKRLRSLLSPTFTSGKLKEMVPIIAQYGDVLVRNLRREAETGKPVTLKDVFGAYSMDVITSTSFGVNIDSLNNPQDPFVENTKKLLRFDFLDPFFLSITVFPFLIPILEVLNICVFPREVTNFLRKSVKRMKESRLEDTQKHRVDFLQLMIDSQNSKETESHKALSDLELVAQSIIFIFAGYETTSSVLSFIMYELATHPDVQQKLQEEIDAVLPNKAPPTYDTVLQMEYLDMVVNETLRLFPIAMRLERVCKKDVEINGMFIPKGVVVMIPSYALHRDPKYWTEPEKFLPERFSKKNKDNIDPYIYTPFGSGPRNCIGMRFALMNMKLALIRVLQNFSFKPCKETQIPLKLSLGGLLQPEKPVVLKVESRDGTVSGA
Chain of Cytochrome P450 3A4 (P08684 whole entry): as above
Chain of CYP2C19 (P33261 whole entry): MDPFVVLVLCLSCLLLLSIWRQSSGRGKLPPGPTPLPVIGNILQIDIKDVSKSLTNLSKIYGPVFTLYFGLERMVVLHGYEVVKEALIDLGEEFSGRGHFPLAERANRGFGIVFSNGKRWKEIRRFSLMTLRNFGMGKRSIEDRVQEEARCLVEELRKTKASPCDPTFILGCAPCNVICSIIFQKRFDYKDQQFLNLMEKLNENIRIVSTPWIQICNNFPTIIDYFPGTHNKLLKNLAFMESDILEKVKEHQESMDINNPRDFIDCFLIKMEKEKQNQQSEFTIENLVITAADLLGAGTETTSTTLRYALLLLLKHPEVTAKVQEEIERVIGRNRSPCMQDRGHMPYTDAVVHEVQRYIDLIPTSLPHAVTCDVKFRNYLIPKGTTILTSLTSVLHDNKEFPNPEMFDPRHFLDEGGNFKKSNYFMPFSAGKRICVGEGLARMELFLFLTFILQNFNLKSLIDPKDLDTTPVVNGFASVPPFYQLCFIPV
Chain of Cytochrome P450 2C19 (P33261 whole entry): as above
Chain of CYP2B6 (P20813 whole entry): as the sequence (P20813 whole entry) above
Chain of CYP2C9 (P11712 whole entry): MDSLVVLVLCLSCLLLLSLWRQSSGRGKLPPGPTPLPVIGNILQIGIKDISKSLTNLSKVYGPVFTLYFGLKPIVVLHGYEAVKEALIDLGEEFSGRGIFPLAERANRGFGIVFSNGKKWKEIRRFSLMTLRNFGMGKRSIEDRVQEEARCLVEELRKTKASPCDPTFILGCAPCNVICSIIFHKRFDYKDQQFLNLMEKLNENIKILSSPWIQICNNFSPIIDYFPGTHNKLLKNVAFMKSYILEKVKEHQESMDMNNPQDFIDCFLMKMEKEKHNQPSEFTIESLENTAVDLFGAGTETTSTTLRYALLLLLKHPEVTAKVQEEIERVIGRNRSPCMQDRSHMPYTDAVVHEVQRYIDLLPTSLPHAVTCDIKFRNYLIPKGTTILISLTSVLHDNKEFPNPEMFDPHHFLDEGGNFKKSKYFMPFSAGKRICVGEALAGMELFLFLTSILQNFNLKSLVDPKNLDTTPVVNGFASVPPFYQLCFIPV
Chain of Cytochrome P450 2C9 (P11712 whole entry): as above
Chain of Cytochrome P450 2C8 (P10632 whole entry): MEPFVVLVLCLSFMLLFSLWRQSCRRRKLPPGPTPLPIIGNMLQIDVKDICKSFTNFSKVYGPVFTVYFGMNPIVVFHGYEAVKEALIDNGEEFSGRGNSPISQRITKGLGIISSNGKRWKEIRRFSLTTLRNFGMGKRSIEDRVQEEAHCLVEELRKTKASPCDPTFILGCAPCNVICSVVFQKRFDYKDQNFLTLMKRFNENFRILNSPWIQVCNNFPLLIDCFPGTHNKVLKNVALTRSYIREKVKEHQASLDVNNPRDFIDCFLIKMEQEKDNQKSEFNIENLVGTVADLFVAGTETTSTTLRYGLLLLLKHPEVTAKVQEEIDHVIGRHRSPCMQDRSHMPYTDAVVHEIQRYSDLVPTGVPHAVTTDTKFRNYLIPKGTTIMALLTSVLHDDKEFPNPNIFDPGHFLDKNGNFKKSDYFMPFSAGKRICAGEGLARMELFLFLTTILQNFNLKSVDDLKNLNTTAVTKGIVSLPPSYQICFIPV
Chain of CYP2C8 (P10632 whole entry): as above
Chain of CYP1A1 (P04798 whole entry): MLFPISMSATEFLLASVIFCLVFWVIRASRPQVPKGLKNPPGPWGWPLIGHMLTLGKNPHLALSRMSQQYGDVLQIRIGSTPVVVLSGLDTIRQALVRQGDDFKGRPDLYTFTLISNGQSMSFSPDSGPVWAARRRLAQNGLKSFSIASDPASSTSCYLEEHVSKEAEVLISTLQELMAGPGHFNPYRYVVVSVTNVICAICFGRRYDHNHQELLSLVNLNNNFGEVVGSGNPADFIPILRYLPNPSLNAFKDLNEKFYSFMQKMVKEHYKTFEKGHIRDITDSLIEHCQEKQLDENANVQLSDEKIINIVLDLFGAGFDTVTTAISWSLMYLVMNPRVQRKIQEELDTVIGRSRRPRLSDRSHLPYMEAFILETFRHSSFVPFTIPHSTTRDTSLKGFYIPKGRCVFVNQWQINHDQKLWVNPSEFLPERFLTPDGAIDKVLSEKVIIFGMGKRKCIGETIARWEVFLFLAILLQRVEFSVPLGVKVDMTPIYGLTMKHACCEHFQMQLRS
Chain of Cytochrome P450 1A1 (P04798 whole entry): as above

Drug uptake [1]: 38 to 89%
Retention_time [2]: 5.7 min
Drug metabolism [3]: Metabolite_Detected
Drug metabolism [4]: Metabolite_Detected
half-life [5]: 2.16 min
half-life [6]: 2.62 min
half-life [7]: ≥ 3 h
half-life [8]: ≥ 3 h
half-life [9]: ≥ 3 h
half-life [10]: ≥ 3 h
half-life [11]: ≥ 3 h
half-life [12]: ≥ 3 h
Drug metabolism [13]: Metabolite_Detected
Drug metabolism [14]: Metabolite_Detected
Drug metabolism [15]: Metabolite_Detected
Drug metabolism [16]: Metabolite_Notdetected
Drug metabolism [17]: Metabolite_Notdetected
Drug metabolism [18]: Metabolite_Notdetected
Drug metabolism [19]: Metabolite_Notdetected
Drug metabolism [20]: Metabolite_Notdetected
Drug metabolism [21]: Metabolite_Notdetected
Drug metabolism [22]: Metabolite_Notdetected
Drug metabolism [23]: Metabolite_Notdetected
microsomal CLint [24]: 5.06 µL/min/mg
microsomal CLint [25]: 21.4 µL/min/mg
microsomal CLint [26]: 35.1 µL/min/mg
microsomal CLint [27]: 50.7 µL/min/mg
Drug metabolism [28]: Metabolite_Detected
Drug metabolism [29]: Metabolite_Detected
IC50 [30]: 5.4 µM
Activity [35]: Not Active
Activity [36]: Not Active
Activity [37]: Not Active
Activity [38]: Not Active
Activity [39]: Not Active
solubility kinetic [40]: 1 to 2 µM (≈ 0.337 to 0.675 µg/mL)
Papp [41]: 9.5 ×10⁻⁶ cm/s
fraction unbound [42]: 0.005
fraction unbound [43]: 0.01
half-life [44]: 1.23 h
half-life [45]: 1.68 h
microsomal CLint [46]: 19 µL/min/mg
microsomal CLint [47]: 14 µL/min/mg
t1/2 [48]: > 4 h
Activity [49]: inactive
SMILES: CCS(=O)(=O)c1ccc2oc(-c3ccc4ccccc4c3)nc2c1 [EZUTROMID]
Activity [31]: Non-Toxic
Activity [32]: Non-Toxic
Activity [33]: Non-Toxic
Activity [34]: Non-Toxic

Source: ChEMBL document CHEMBL4376826 (J Med Chem, 2020)
